# ChEMBL document CHEMBL3870319, “Synthesis and biological evaluation of rhein amides as inhibitors of osteoclast differentiation and bone resorption” (Eur J Med Chem, 2016)
# Calls of active or inactive are those of the source. No cut-off for these calls is given here.
# What was measured:
# [1] = Cytotoxicity against C57/BL6 mouse primary BMDM assessed as cell viability at 5 uM after 2 days in presence of M-CSF by MTT assay relative to control; format: toxicity; settings: primary bone marrow-derived macrophages (BMDM), read-out: Activity
# Procedure, shortened: (§1)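 Primary BMMs were obtained by flushing femur and tibia marrow of 4-week-old male C57BL/6 mice, culturing it overnight, then expanding the non-adherent cells with 30 ng/mL M-CSF to 90% confluence. They were seeded at 3×10^3 cells/well in full α-MEM with 30 ng/mL M-CSF. Next day, compound was added in triplicate for two days. MTT (5 mg/mL) was added for 2 h at 37°C, crystals were dissolved in DMSO, and OD was read at 570 nm. Viability is relative to untreated control (100%).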
# [2] = organism: Mus musculus; assay: Inhibition of RANK/RANKL/NFATc1 signalling pathway in M-CSF-stimulated C57/BL6 mouse primary BMDM assessed as reduction in MMP9 mRNA level at 5 uM by qRT-PCR analysis
# Procedure, shortened: (§2)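 BMMs treated with M-CSF and/or RANKL alone or with 5 µM compound; mRNA for NFATc1, c-fos, TRAP, MMP-9 and cathepsin K measured by SYBR Green qRT-PCR, normalized to β-actin, expressed as fold change versus control cells; mean ± S.D. of triplicate measurements per cDNA sample.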
# [3] = organism: Mus musculus; assay: Inhibition of RANK/RANKL/NFATc1 signalling pathway in M-CSF-stimulated C57/BL6 mouse primary BMDM assessed as reduction in TRAP mRNA level at 5 uM by qRT-PCR analysis; procedure, shortened: as §2
# [4] = organism: Mus musculus; assay: Cytotoxicity against C57/BL6 mouse MSC assessed as reduction in cell viability at 5 uM after 2 days in presence of M-CSF by MTT assay; format: toxicity; settings: 48 h
# Procedure, shortened: (§3)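 MTT viability in MC3T3-E1 preosteoblasts (ATCC) or C57BL/6-derived mouse MSCs grown in α-MEM with 10% FBS and penicillin/streptomycin at 37°C, 5% CO2. Compound at indicated concentrations for 2 days, then MTT read. Viability expressed relative to control, mean ± SD of triplicates.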
# [5] = organism: Mus musculus; assay: Cytotoxicity against C57/BL6 mouse primary BMDM assessed as cell viability at 7.5 uM after 2 days in presence of M-CSF by MTT assay; format: toxicity; settings: 48 h; procedure, shortened: as §1
# [6] = organism: Mus musculus; assay: Inhibition of RANK/RANKL/NFATc1 signalling pathway in M-CSF-stimulated C57/BL6 mouse primary BMDM assessed as reduction in cathepsin K mRNA level at 5 uM by qRT-PCR analysis; procedure, shortened: as §2
# [7] = test system: BMDM; assay: Inhibition of RANKL/M-CSF-induced bone resorption of osteoclast in C57/BL6 mouse primary BMDM cultured on bovine femur bone slices assessed as reduction in bone resorption area at 5 uM after 5 days by toluidine blue staining based microscopy; format: functional
# Procedure, shortened: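 BMMs seeded on bovine femur bone slices; next day induced with 30 ng/mL M-CSF plus 50 ng/mL RANKL with compound for five days, medium changed every two days. Cells fixed in 2.5% glutaraldehyde, slices stained with 0.5% toluidine blue, imaged at 200×; pit area from three random fields per slice, expressed as % of control.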
# [8] = test system: BMDM; assay: Inhibition of RANKL/M-CSF-induced osteoclastogenesis in C57/BL6 mouse primary BMDM assessed reduction in TRAP-positive multinucleated cells at 5 uM after 5 days; format: functional
# Procedure, shortened: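 Mouse C57BL/6 BMMs were adhered overnight in M-CSF medium, then cultured with 30 ng/mL M-CSF plus 50 ng/mL RANKL and compound for five days, with medium changed every two days. Cells were TRAP-stained with a leukocyte acid phosphatase kit, and TRAP-positive cells with ≥3 nuclei were counted as osteoclasts. Counts are expressed as percent of control, from at least three experiments.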
# [9] = organism: Mus musculus; assay: Cytotoxicity against mouse MC3T3-E1 cells assessed as reduction in cell viability at 5 uM after 2 days in presence of M-CSF by MTT assay; format: toxicity, cell-based; settings: mc3t3-e1, 48 h; procedure, shortened: as §3
# [10] = test system: BMDM; assay: (§4) Inhibition of RANKL/M-CSF-induced osteoclastogenesis in C57/BL6 mouse primary BMDM assessed as reduction in TRAP activity using pNPP as substrate after 2 days by colorimetric assay; format: functional
# Procedure, shortened: (§5)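 BMMs at 3×10^3 cells/well exposed to 30 ng/mL M-CSF plus 50 ng/mL RANKL with compound in triplicate for two days. PBS-washed cells lysed 15 min at 37°C; lysate incubated 45 min with p-NPP in presence of disodium tartrate, stopped with NaOH, OD read at 405 nm, normalized to BCA protein; inhibition relative to control.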
# [11] = as §4; format: functional; procedure, shortened: as §5
# [12] = organism: Mus musculus; assay: Inhibition of RANK/RANKL/NFATc1 signalling pathway in M-CSF-stimulated C57/BL6 mouse primary BMDM assessed as reduction in c-FOS mRNA level at 5 uM by qRT-PCR analysis; procedure, shortened: as §2
# [13] = organism: Mus musculus; assay: Inhibition of RANK/RANKL/NFATc1 signalling pathway in M-CSF-stimulated C57/BL6 mouse primary BMDM assessed as reduction in NFATc1 mRNA level at 5 uM by qRT-PCR analysis; procedure, shortened: as §2
# [14] = Induction of C57/BL6 mouse primary BMDM proliferation assessed at 5 uM after 2 days by MTT assay relative to control; settings: 48 h
# Procedure, shortened: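 BMMs from femur/tibia marrow of 4-week-old male C57BL/6 mice, expanded in α-MEM/10% FBS with 30 ng/mL M-CSF. Seeded at 3×10^3 cells/well, treated next day in triplicate for two days with M-CSF present. MTT (5 mg/mL stock) for 2 h at 37°C, crystals dissolved in DMSO, OD 570 nm; viability relative to untreated control.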
SMILES,"viability at 48 h, 5 µM [1]",inhibition (INH) [11],further results
CC(=O)Oc1cccc2c1C(=O)c1c(OC(C)=O)cc(C(=O)Nc3ccccc3)cc1C2=O,28%,–,–
CC(=O)Oc1cccc2c1C(=O)c1c(OC(C)=O)cc(C(=O)Nc3cc(C(F)(F)F)ccn3)cc1C2=O,37%,–,–
O=C1c2cccc(O)c2C(=O)c2c(O)cc(C(=O)N3CCC(N4CCOCC4)CC3)cc21,92%,98%,inhibition [2]: Active; inhibition [3]: Active; Activity [4]: Non-Toxic; Activity [5]: Non-Toxic; inhibition [6]: Active; inhibition [7]: Active; inhibition [8]: Active; Activity [9]: Non-Toxic; inhibition [10]: Dose-dependent effect; inhibition [12]: Active; inhibition [13]: Active
CC(=O)Oc1cccc2c1C(=O)c1c(OC(C)=O)cc(C(=O)Nc3ccc(C(F)(F)F)cn3)cc1C2=O,35%,–,–
O=C(NCCN1CCOCC1)c1cc(O)c2c(c1)C(=O)c1cccc(O)c1C2=O,15%,–,–
O=C(Nc1ccccc1)c1cc(O)c2c(c1)C(=O)c1cccc(O)c1C2=O,53%,–,–
CC(=O)Oc1cccc2c1C(=O)c1c(OC(C)=O)cc(C(=O)Nc3ccc(C(F)(F)F)cc3)cc1C2=O,51%,–,–
CC(=O)Oc1cccc2c1C(=O)c1c(OC(C)=O)cc(C(=O)Nc3ccc(C(F)(F)F)cc3Cl)cc1C2=O,17%,–,–
Cc1ccc(NC(=O)c2cc(O)c3c(c2)C(=O)c2cccc(O)c2C3=O)cc1,62%,–,–
O=C1c2cccc(O)c2C(=O)c2c(O)cc(C(=O)N3CCC(CO)CC3)cc21,79%,85%,–
CN1CCN(C(=O)c2cc(O)c3c(c2)C(=O)c2cccc(O)c2C3=O)CC1,122%,0%,–
CCN1CCN(C(=O)c2cc(O)c3c(c2)C(=O)c2cccc(O)c2C3=O)CC1,24%,–,–
CC(=O)Oc1cccc2c1C(=O)c1c(OC(C)=O)cc(C(=O)Nc3ccc(C)c(Cl)c3)cc1C2=O,75%,0%,–
O=C(Nc1ccc(C(F)(F)F)cn1)c1cc(O)c2c(c1)C(=O)c1cccc(O)c1C2=O,49%,–,–
O=C(Nc1ccc(C(F)(F)F)cc1)c1cc(O)c2c(c1)C(=O)c1cccc(O)c1C2=O,57%,–,–
O=C(Nc1ccc(C(F)(F)F)cc1Cl)c1cc(O)c2c(c1)C(=O)c1cccc(O)c1C2=O,17%,–,–
CC1CCN(C(=O)c2cc(O)c3c(c2)C(=O)c2cccc(O)c2C3=O)CC1,103%,0%,–
CC(=O)Oc1cccc2c1C(=O)c1c(OC(C)=O)cc(C(=O)Nc3ccc(C)cc3)cc1C2=O,28%,–,–
CC(=O)Oc1cccc2c1C(=O)c1c(OC(C)=O)cc(C(=O)N3CCC(C)CC3)cc1C2=O,8%,–,–
O=C(O)c1cc(O)c2c(c1)C(=O)c1cccc(O)c1C2=O [RHEIN],97%,47%,Activity [14]: Non-Toxic
CC(C)(O)C1CCN(C(=O)c2cc(O)c3c(c2)C(=O)c2cccc(O)c2C3=O)CC1,92%,65%,–
Cc1cc(O)c2c(c1)C(=O)c1cc(O)cc(O)c1C2=O [EMODIN],109%,45%,Activity [14]: Non-Toxic; inhibition [8]: Active
